≈ marks a conversion by molar mass, not a printed value.
What was measured:
[1] = In vitro for cytotoxicity in MT-4 lymphocytes in the absence of HIV infection; type: cell-based, MT4; details: human
Summary of the method: (§1)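 Uninfected MT-4 lymphocytes were cultured with compound. CC50 is the concentration at which 50% of cells remain viable.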

[2] = % bioavailability in rat after oral dose (10 mg/kg) 0 - 6 h.; type: ADME, organism-based; details: in vivo
Summary of the method: (§2)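 Rats in groups of eight: four dosed 5 mg/kg intravenously, four 10 mg/kg orally. Dosing solutions were 5 mg/mL in 20% ethanol/5% glucose in water with 2 molar equiv HCl (1 equiv HCl or 2 equiv methanesulfonic acid for some). Terminal t1/2 from the IV arm (n = 4). Cmax was the peak plasma level after oral dosing (n = 4). Bioavailability was AUCoral/2 × AUCiv over 0-6 h.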

[3] = t1/2 in rats after IV dose (5 mg/kg); type: ADME, organism-based; details: rat, in vivo; summary of the method: as §2
[4] = Estimated solubility (buffer pH 7.4); type: ADME; details: read-out: S
Summary of the method: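 Solubility was estimated in pH 7.4 phosphate buffer.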

[5] = target: Human immunodeficiency virus type 1 protease (Human immunodeficiency virus 1, UniProt Q72874); test: Inhibition of purified recombinant HIV-1 protease in a fluorogenic assay
Summary of the method: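 Purified recombinant HIV-1 protease, with cleavage of the fluorogenic substrate DABCYL-[…]-Pro-Ile-Val-Gln-EDANS as read-out. Value is the inhibitor concentration giving 50% inhibition of protease activity.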

[6] = Cmax in rat plasma after oral dose (10 mg/kg); type: ADME, organism-based; parameters: dose 10 mg/kg, route oral; summary of the method: as §2
MT4 [7] = test: Compound was tested in vitro for inhibition of cytopathic effect of HIV-1 3B in MT-4 lymphocytes; No effect; type: functional, cell-based, Homo sapiens
Summary of the method: (§3)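 MT-4 lymphocytes were infected with HIV-1 3B at an MOI of either 0.001 or 0.032 tissue culture infective dose per cell. EC50 is the concentration preventing 50% of viral cytopathic effect, from a single triplicate assay. No effect means no activity up to 100 μM or up to the cytotoxic concentration.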

[8] = test system: Human immunodeficiency virus 1; test: In vitro for inhibition of cytopathic effect of HIV-1 3B in MT-4 lymphocytes.; type: functional, organism-based; summary of the method: as §3
[9] = Cmax in plasma after oral dose (10 mg/kg); type: ADME, organism-based; parameters: dose 10 mg/kg, route oral; summary of the method: as §2
MT4 [10] = test: In vitro for cytotoxicity in MT-4 lymphocytes in the absence of HIV infection.; type: functional; details: Homo sapiens; summary of the method: as §1
[11] = test system: Human immunodeficiency virus 1; test: Compound was tested in vitro for inhibition of cytopathic effect of HIV-1 3B in MT-4 lymphocytes; type: functional, organism-based; summary of the method: as §3

## CC(C)[C@H](NS(=O)(=O)N(C)Cc1ccccn1)C(=O)N[C@@H](Cc1ccccc1)C(O)[C@H](Cc1ccccc1)NC(=O)[C@H](NS(=O)(=O)N(C)Cc1ccccn1)C(C)C (stereo partly specified)
[1]
  CC50: 32 µM
[2]
  bioavailability: 21%
[3]
  half-life: 84 min
[4]
  solubility: 11 µg/mL (≈ 13.1 µM)
[5]
  IC50: 1300 nM
[6]
  Cmax: 2100 nM
MT4 [7]
  EC50: Not Active

## CC(C)[C@H](NC(=O)N(C)Cc1ccccn1)C(=O)N[C@@H](Cc1ccccc1)C(O)[C@H](Cc1ccccc1)NC(=O)[C@H](NC(=O)N(C)Cc1ccccn1)C(C)C (stereo partly specified)
[8]
  EC50: 25 µM
[2]
  bioavailability: 11%
[3]
  half-life: 27 min
[4]
  solubility: 167 µg/mL (≈ 218 µM)
[5]
  IC50: 43 nM
[9]
  Cmax: 1500 nM
MT4 [10]
  CC50: > 100 µM

## CC(C)[C@H](NC(=O)OCCN1CCCC1)C(=O)N[C@@H](Cc1ccccc1)[C@@H](O)[C@H](Cc1ccccc1)NC(=O)[C@H](NC(=O)OCc1ccccc1)C(C)C
[1]
  CC50: 21 µM
[4]
  solubility: 19 µg/mL (≈ 25.5 µM)
[5]
  IC50: 14 nM
MT4 [7]
  EC50: Not Active

## CC(C)[C@H](NC(=O)N1CCN(C)CC1)C(=O)N[C@@H](Cc1ccccc1)[C@@H](O)[C@H](Cc1ccccc1)NC(=O)[C@H](NC(=O)OCc1ccccc1)C(C)C
[1]
  CC50: 55 µM
[2]
  bioavailability: 13%
[3]
  half-life: 66 min
[4]
  solubility: 141 µg/mL (≈ 193 µM)
[5]
  IC50: 28 nM
[6]
  Cmax: 250 nM
MT4 [7]
  EC50: Not Active

## CC(C)[C@H](NS(=O)(=O)N(C)Cc1ccccn1)C(=O)N[C@@H](Cc1ccccc1)[C@@H](O)[C@H](O)[C@H](Cc1ccccc1)NC(=O)[C@H](NS(=O)(=O)N(C)Cc1ccccn1)C(C)C
[1]
  CC50: 56 µM
[4]
  solubility: 30 µg/mL (≈ 34.6 µM)
[5]
  IC50: 71 nM
MT4 [7]
  EC50: Not Active

## CC(C)[C@H](NC(=O)OCC1CCCN(C)C1)C(=O)N[C@@H](Cc1ccccc1)[C@@H](O)[C@H](Cc1ccccc1)NC(=O)[C@H](NC(=O)OCc1ccccc1)C(C)C (stereo partly specified)
[1]
  CC50: 17 µM
[4]
  solubility: 31 µg/mL (≈ 40.9 µM)
[5]
  IC50: 13 nM
MT4 [7]
  EC50: Not Active

## CC(C)[C@H](NC(=O)OCc1cccnc1)C(=O)N[C@@H](Cc1ccccc1)C(O)[C@H](Cc1ccccc1)NC(=O)[C@H](NC(=O)OCc1cccnc1)C(C)C (stereo partly specified)
[8]
  EC50: 6.3 µM
[2]
  bioavailability: 2.1%
[3]
  half-life: 18.6 min
[4]
  solubility: 18 µg/mL (≈ 24.4 µM)
[5]
  IC50: 6.8 nM
[9]
  Cmax: 220 nM
MT4 [10]
  CC50: 62 µM

## CC(C)[C@H](NC(=O)OCc1ccncc1)C(=O)N[C@@H](Cc1ccccc1)C(O)[C@H](Cc1ccccc1)NC(=O)[C@H](NC(=O)OCc1ccncc1)C(C)C (stereo partly specified)
[1]
  CC50: > 100 µM
[2]
  bioavailability: 0.9%
[3]
  half-life: 34.2 min
[4]
  solubility: 7.8 µg/mL (≈ 10.6 µM)
[5]
  IC50: 26 nM
[6]
  Cmax: 200 nM
[11]
  EC50: 10 µM

## CC(C)[C@H](NC(=O)OCc1ccccn1)C(=O)N[C@@H](Cc1ccccc1)C(O)[C@H](Cc1ccccc1)NC(=O)[C@H](NC(=O)OCc1ccccn1)C(C)C (stereo partly specified)
[8]
  EC50: 4.5 µM
[2]
  bioavailability: 19%
[3]
  half-life: 114 min
[4]
  solubility: 51 µg/mL (≈ 69 µM)
[5]
  IC50: 4.8 nM
[9]
  Cmax: 1600 nM
MT4 [10]
  CC50: 57 µM

## CC(C)[C@H](NS(=O)(=O)N(C)Cc1ccccn1)C(=O)N[C@@H](Cc1ccccc1)[C@H](O)[C@H](O)[C@H](Cc1ccccc1)NC(=O)[C@H](NS(=O)(=O)N(C)Cc1ccccn1)C(C)C
[1]
  CC50: 65 µM
[8]
  EC50: 43 µM
[2]
  bioavailability: 11%
[3]
  half-life: 90 min
[4]
  solubility: 40 µg/mL (≈ 46.1 µM)
[5]
  IC50: 38 nM
[6]
  Cmax: 1160 nM

## CC(C)[C@H](NS(=O)(=O)N(C)Cc1ccccn1)C(=O)N[C@@H](Cc1ccccc1)[C@@H](O)[C@@H](O)[C@H](Cc1ccccc1)NC(=O)[C@H](NS(=O)(=O)N(C)Cc1ccccn1)C(C)C
[1]
  CC50: 52 µM
[4]
  solubility: 23 µg/mL (≈ 26.5 µM)
[5]
  IC50: 240 nM
MT4 [7]
  EC50: Not Active

## CC(C)[C@H](NC(=O)C1Cc2ccccc2CN1)C(=O)N[C@@H](Cc1ccccc1)C(O)[C@H](Cc1ccccc1)NC(=O)[C@H](NC(=O)C1Cc2ccccc2CN1)C(C)C (stereo partly specified)
[1]
  CC50: 6.4 µM
[5]
  IC50: 7.1 nM
MT4 [7]
  EC50: Not Active

## CC(C)[C@H](NC(=O)N(C)Cc1nccs1)C(=O)N[C@@H](Cc1ccccc1)[C@H](O)[C@@H](O)[C@H](Cc1ccccc1)NC(=O)[C@H](NC(=O)N(C)Cc1csc(N)n1)C(C)C
[1]
  CC50: > 100 µM
[4]
  solubility: 196 µg/mL (≈ 238 µM)
[5]
  IC50: < 1 nM
[11]
  EC50: 1.6 µM

## CC(C)[C@H](NC(=O)N(C)Cc1cccnc1)C(=O)N[C@@H](Cc1ccccc1)[C@H](O)[C@H](O)[C@H](Cc1ccccc1)NC(=O)[C@H](NC(=O)N(C)Cc1cccnc1)C(C)C
[8]
  EC50: 1.4 µM
[2]
  bioavailability: 17%
[3]
  half-life: 78 min
[4]
  solubility: 91 µg/mL (≈ 114 µM)
[5]
  IC50: < 1 nM
[9]
  Cmax: 520 nM
MT4 [10]
  CC50: > 100 µM

## CC(C)[C@H](NC(=O)OCc1ccncc1)C(=O)N[C@@H](Cc1ccccc1)[C@@H](O)[C@H](Cc1ccccc1)NC(=O)[C@H](NC(=O)OCc1ccccc1)C(C)C
[1]
  CC50: > 100 µM
[4]
  solubility: 0.8 µg/mL (≈ 1.08 µM)
[5]
  IC50: 7 nM
[11]
  EC50: 10 µM

## CC(C)[C@H](NC(=O)N1CCN(Cc2ccccc2)CC1)C(=O)N[C@@H](Cc1ccccc1)[C@@H](O)[C@@H](O)[C@H](Cc1ccccc1)NC(=O)[C@H](NC(=O)N1CCN(Cc2ccccc2)CC1)C(C)C
[1]
  CC50: 17 µM
[4]
  solubility: 9 µg/mL (≈ 9.96 µM)
[5]
  IC50: 7.8 nM
[11]
  EC50: 4.3 µM

## CC(C)[C@H](NC(=O)OCCN1CCOCC1)C(=O)N[C@@H](Cc1ccccc1)[C@@H](O)[C@H](Cc1ccccc1)NC(=O)[C@H](NC(=O)OCc1ccccc1)C(C)C
[1]
  CC50: > 100 µM
[4]
  solubility: 6.8 µg/mL (≈ 8.95 µM)
[5]
  IC50: 9 nM
[11]
  EC50: 6.9 µM

Reference: ChEMBL document CHEMBL1126582, “Symmetry-based inhibitors of HIV protease. Structure-activity studies of acylated 2,4-diamino-1,5-diphenyl-3-hydroxypentane and 2,5-diamino-1,6-diphenylhexane-3,4-diol” (J Med Chem, 1993)
